hERG rescue: compounds protecting human hERG from proarrhythmic drug block; activation (rescue from dofetilide block), less the hit threshold, % at 10 µM; CHO-hERG, FluxOR thallium flux, dofetilide IC70 present; actives 0.51% (n = 310,000); AID 1511; Q12809;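 active means activation above the mean of controls blocked by dofetilide plus 5 SD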;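 further: thallium influx through hERG after potassium depolarization seen as dye fluorescence rise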
KCNQ1 inh: human KCNQ1 channel inhibition | CHO-K1 KCNQ1, FluxOR thallium flux fluorescence; stronger effect = higher value | B-score at 10 µM | actives 1.3% (n = 310,000) | AID 2642;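 active means compounds whose thallium flux B-score, printed positive for inhibition, exceeds three library SD while starting fluorescence stays within three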;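 further: channel opened by potassium depolarization with thallium stimulus after 20 min compound exposure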
KCNK3 block: human KCNK3 channel inhibition, primary screen. CHO-KCNK3 thallium flux, FluxOR fluorescence; stronger effect = lower value. B-score at 10 µM. actives 0.84% (n = 340,000);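 active means B-score under library mean minus 4 SD, starting fluorescence ratio at most library mean plus 5 SD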;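 further: more negative B-score means stronger inhibition of thallium flux through KCNK3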
Kir21 inh: inhibitors of mouse Kir2.1 inward-rectifier potassium channel. P35561. HEK293-Kir2.1, FluxOR thallium flux fluorescence; stronger effect = lower value. B-score at 10 µM. actives 0.85% (n = 310,000). AID 1672;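 active means fluorescence ratio B-score at or below minus 3 SD of library scores, with starting-brightness B-score within 2 SD, cut at about -4.2 in these data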;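 further: channel flux triggered by added potassium and thallium sulfate stimulus; B-score of peak minus minimum fluorescence over baseline after thallium stimulus; more negative B-score means stronger Kir2.1 block with less thallium influx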
Target sequence (P35561 whole entry, looked up): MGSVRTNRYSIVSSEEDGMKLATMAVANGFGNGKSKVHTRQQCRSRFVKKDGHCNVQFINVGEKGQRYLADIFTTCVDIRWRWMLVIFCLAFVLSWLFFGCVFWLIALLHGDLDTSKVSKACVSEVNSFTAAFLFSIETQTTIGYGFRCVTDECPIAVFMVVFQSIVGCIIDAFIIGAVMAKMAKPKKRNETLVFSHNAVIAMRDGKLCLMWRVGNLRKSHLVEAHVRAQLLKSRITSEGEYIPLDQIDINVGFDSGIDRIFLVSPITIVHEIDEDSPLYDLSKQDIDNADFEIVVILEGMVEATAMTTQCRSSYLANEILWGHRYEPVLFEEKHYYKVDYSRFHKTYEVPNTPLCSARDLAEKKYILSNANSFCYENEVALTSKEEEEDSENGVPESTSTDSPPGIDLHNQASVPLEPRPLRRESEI
KCNQ1 pot: potentiates or activates the human KCNQ1 potassium channel | P51787 | CHO-K1 KCNQ1, thallium flux FluxOR fluorescence; stronger effect = higher value | B-score at 10 µM | actives 0.35% (n = 310,000) | AID 2648;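 active means fluorescence ratio B-score, a plate-corrected score, at least three library SD, with initial intensity B-score within 5 SD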
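Assay system: CHO-K1 cells stably expressing KCNQ1; Medium: assay buffer with matched DMSO; Also added: K+/Tl+ depolarizing stimulus; Dosing: single dose; Timing: dye 90 min, compound 20 min, room temperature; Measured by: kinetic FluxOR thallium fluorescence, 10-s 1-Hz baseline, 110-s post-stimulus read; Read-out: peak-minus-minimum fluorescence over initial fluorescence, negative-control normalized, B-scored.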
KCNK9 block: human KCNK9 channel inhibition; B-score at 10 µM; AID 488922; Q9NPC2; HEK293 KCNK9, FluxOR thallium flux fluorescence; stronger effect = lower value; actives 1.2% (n = 310,000);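 active means ratio B-score over 3 SD below the library mean, with starting fluorescence within 5 SD of its mean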;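 further: negative B-score means less thallium flux so channel inhibition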
Target sequence (Q9NPC2 whole entry, looked up): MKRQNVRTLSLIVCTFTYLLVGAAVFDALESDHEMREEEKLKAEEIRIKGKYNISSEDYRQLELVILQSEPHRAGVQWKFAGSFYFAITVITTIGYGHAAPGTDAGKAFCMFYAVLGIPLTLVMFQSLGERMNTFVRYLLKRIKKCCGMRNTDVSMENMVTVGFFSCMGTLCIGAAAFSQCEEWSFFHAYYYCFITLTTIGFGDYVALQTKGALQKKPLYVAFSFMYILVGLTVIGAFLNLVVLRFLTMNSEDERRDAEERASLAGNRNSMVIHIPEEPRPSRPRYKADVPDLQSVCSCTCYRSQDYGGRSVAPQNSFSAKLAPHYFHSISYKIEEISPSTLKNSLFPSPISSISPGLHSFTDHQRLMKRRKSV
KCNQ1 inh valid: reconfirmed blocker of the human KCNQ1 potassium channel. shares compounds with KCNQ1 inh. KCNQ1 cell line, FluxOR thallium flux fluorescence. inhibition, % at 10 µM. actives 93% (n = 1,600). AID 588353;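 active means primary screen active, with duplicate mean exceeding buffer control mean plus 3 SD of buffer wells, cut at about 28% in these data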;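 further: 0% = buffer control ratio and 100% = XE991 inhibitor control ratio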
CHO KCNQ1 ctr: counter-screen for KCNQ1 inhibitors: effect in parental CHO cells | shares compounds with KCNQ1 inh | parental CHO-K1, FluxOR thallium flux fluorescence ratio; stronger effect = lower value; zero means no signal rise above baseline | fluorescence ratio (Tl flux) at 10 µM | actives 21% (n = 1,600);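 active means mean of duplicate thallium-flux fluorescence ratios in parental host cells more than 5 SD below the buffer control mean, cut at about 0.38 in these data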;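 further: ratio is peak minus minimum fluorescence divided by baseline fluorescence; actives read low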
KCNQ1 ephys val: human KCNQ1 inhibition validated by electrophysiology. shares compounds with KCNQ1 inh. KCNQ1-CHO cells, automated patch clamp current. calls only at 10 µM. actives 20% (n = 490). AID 624120;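 active means KCNQ1 current drop exceeding 3 SD of negative control wells, seen in both duplicate runs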;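 further: steady state current during a 2 s step from -80 to +40 mV; negative values mean current inhibition and positive values mean potentiation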
KCNQ2 spec: rat KCNQ2 inhibition in KCNQ1 inhibitor specificity screen; inhibition, % at 10 µM; KCNQ2 cells, FluxOR thallium flux fluorescence; shares compounds with KCNQ1 inh; actives 71% (n = 1,600);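 active means mean percent inhibition of the KCNQ2 thallium signal more than 5 SD above the buffer-only control wells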;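 further: KCNQ2 expressed in CHO cells; 0% = buffer control wells and 100% = XE-991 inhibitor control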
KCNQ1-KCNE1 inh: human KCNQ1/KCNE1 inhibition in KCNQ1 specificity screen | AID 652147 | inhibition, % at 10 µM | shares compounds with KCNQ1 inh | actives 77% (n = 1,600) | KCNQ1/KCNE1 cells, FluxOR thallium flux fluorescence;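 active means mean percent inhibition of duplicate wells above the buffer-only control mean plus 3 SD of those controls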;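 further: 0% = buffer only wells and 100% = XE-991 inhibitor control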
* marks the source's active call; other numbers are inactive results; i = inactive; / = no result shown; + = active, no number. A selection: hits, their analogues and other compounds. The true share with any hit is near 3.7%.

SMILES | hERG rescue | KCNQ1 inh | KCNK3 block | Kir21 inh | KCNQ1 pot | KCNK9 block | KCNQ1 inh valid | CHO KCNQ1 ctr | KCNQ2 spec | KCNQ1-KCNE1 inh | others
COc1cc(C(=O)COC(=O)C2CCN(c3ccc(C(F)(F)F)cn3)CC2)ccc1OC(F)F | -16.6 | 6* | i | 0.17 | i | i | 61.5* | 0.478 | 115.3%* | 61.5%*
Cc1ccc(NC(=O)CNC(=O)c2cccc(C)c2)nc1 | -5.8 | i | i | -0.89 | i | i | / | / | / | /
COc1cc(OC)cc(-c2c(C#Cc3ccsc3)c3cc(-c4ccc(C(N)=O)cc4)ccc3n2C)c1 | / | / | i | / | / | / | / | / | / | /
COc1cc(/C=C/C(=O)OCC(=O)N2CCN(S(=O)(=O)c3ccc(C)cc3C)CC2)ccc1OC(F)F | / | / | i | / | / | / | / | / | / | /
COc1ccc(NC(=S)Nc2cccc(Cl)c2)cc1OC | -10.4 | 13* | i | -1.49 | i | i | 32.5* | 0.406 | i | i
COc1ccc(N2CCc3c(C)nc4c(OC)cc(OC)cc4c32)cc1 | -32.0 | 6* | -10.2* | -4.66* | i | i | 0.0 | 0.506 | i | i
COCCn1c(N)c(Sc2ccc([N+](=O)[O-])cc2)c(=O)[nH]c1=O | -14.7 | i | i | -0.3 | i | i | / | / | / | /
Cc1cc2cc3c(cc2nc1SCC(=O)N1c2ccccc2CC1C)OCO3 (stereo not drawn) | -3.8 | 6* | i | 1.03 | i | i | 100.0* | 0.35* | 77.7%* | 89.5%*
S=C(NCCc1ccccc1)N/N=C/c1ccc(Cl)cc1 | -4.2 | i | i | -1.2 | i | i | / | / | / | /
O=C(CSc1ccc2ccccc2c1)Nc1ccncc1 | -9.9 | 7* | i | -0.68 | i | i | 90.5* | 0.537 | 75.3%* | i | KCNQ1 ephys val=i
CCOC(=O)c1sc(NC(=O)Cn2nnc3sc4c(c3c2=O)CCC(C(C)(C)C)C4)nc1C (stereo not drawn) | -11.3 | i | i | 0.3 | i | i | / | / | / | /
CCSc1nnc(NC(=O)c2c(-c3ccccc3Cl)noc2C)s1 | -8.4 | i | i | 0.98 | i | i | / | / | / | /
O=C(Nc1cccc(F)c1)N(Cc1ccc(Cl)cc1)CC(O)C(F)(F)F (stereo not drawn) | -12.3 | 8* | i | 0.07 | i | i | 72.5* | 0.511 | i | 56.5%*
COC(=O)c1cccc(NC(=O)Nc2ccc(Cl)cc2)c1 | -8.1 | 7* | i | 0.5 | i | i | 44.5* | 0.548 | i | i
CCOc1ccc(C2CC(c3cccc(OC)c3OC)n3nnnc3N2)cc1Cl (stereo not drawn) | -6.9 | 7* | i | 0.67 | i | i | 0.0 | 0.517 | 59.0%* | i
CC(C)(Oc1ccc(Cl)cc1)C(=O)NNC(=O)c1ccc(Br)o1 | -8.1 | i | i | 0.17 | i | i | / | / | / | /
Cc1ccc(NC(=S)NC2CCCCC2)cc1S(=O)(=O)N(C)C | -19.1 | 7* | i | 2.01 | i | i | 131.5* | 0.52 | 106.7%* | i | KCNQ1 ephys val=i
CCC(O)C1CCN(C(=O)c2cc(COc3ccc4ncccc4c3)on2)CC1 (stereo not drawn) | -14.9 | 8* | i | -0.3 | i | i | 57.5* | 0.482 | 99.7%* | i
CC(=O)NNC(=S)NC(=O)c1cccc([N+](=O)[O-])c1 | -6.0 | i | i | 0.48 | i | i | / | / | / | /
Cc1cccc(C(=O)Nc2ccc3c(c2)ncn3C)c1 | -1.2 | i | i | 0.56 | i | i | / | / | / | /
NS(=O)(=O)c1cccc(NC(=O)Nc2ccc(Cl)cc2)c1 | -12.6 | 8* | i | 1.6 | i | i | 137.0* | 0.426 | 101.0%* | 108.5%* | KCNQ1 ephys val=i
COc1ccc(S(=O)(=O)NCCc2cn3nc(C)c(C)nc3n2)cc1F | -10.9 | i | i | 0.21 | i | i | / | / | / | /
CCN(CC(=O)Nc1c(F)cccc1F)C(=O)Cc1csc(-c2ccccc2)n1 | -14.4 | i | i | -0.33 | i | i | / | / | / | /
CC(C)CSC1=NSC2=NC(=O)/C(=C\c3coc4ccccc4c3=O)C(=N)N12 | -45.6 | 25* | i | -15.9 | i | i | + | 0.004* | i | i
CC(CCc1ccccc1)NC(=O)CN(C)Cc1ccccc1F (stereo not drawn) | -7.1 | i | i | -0.38 | i | i | / | / | / | /
SMILES | hERG rescue | KCNQ1 inh | KCNK3 block | Kir21 inh | KCNQ1 pot | KCNK9 block | KCNQ1 inh valid | CHO KCNQ1 ctr | KCNQ2 spec | KCNQ1-KCNE1 inh | others
Cc1ccc(CSc2nc3c(c(SCC(=O)O)n2)CCCC3)cc1 | 1.7 | i | i | -0.93 | i | i | / | / | / | /
COc1ccc(/C=N/NC(=O)c2ccc3ccccc3c2)cc1OS(=O)(=O)c1ccc(NC(C)=O)cc1 | -7.6 | i | i | 0.01 | i | i | / | / | / | /
COc1ccc(C(F)(F)F)cc1N/C=C\c1nnnn1-c1ccccc1 | -14.6 | 9* | i | -0.42 | i | i | 98.5* | 0.42 | 64.0%* | 79.0%* | KCNQ1 ephys val=i
Cc1ccc(NC(=O)CN2C(=O)S/C(=C/c3ccc(-c4cccc(C(=O)O)c4)o3)C2=O)cc1 | / | / | i | / | / | / | / | / | / | /
COc1cccc(N2CCc3c(C)nc4ccc(Cl)cc4c32)c1 | -22.2 | 6* | i | -13.9* | i | i | 101.5* | 0.383 | 98.3%* | 77.0%* | KCNQ1 ephys val=+
COc1cc2ncc(S(=O)(=O)c3ccccc3)c(N3CCCC(C)C3)c2cc1OC (stereo not drawn) | -22.4 | 11* | i | -2.4 | i | i | 151.5* | 0.276* | 164.0%* | +
Cc1cc(C)cc(NC(=S)NCCSc2ccc(Cl)cc2)c1 | -11.5 | 10* | i | -1.08 | i | i | 110.5* | 0.432 | 108.0%* | 112.5%* | KCNQ1 ephys val=i

Source: PubChem (Johns Hopkins Ion Channel Center)
